Experimental data published in ChEMBL document CHEMBL1121898, “Potential antiestrogens. Synthesis and evaluation of mammary tumor inhibiting activity of 1,2-dialkyl-1,2-bis(3'-hydroxyphenyl)ethanes” (1981).

What was measured:
[1] = target: T1, Estrogen receptor (Mus musculus) (UniProt O08537+P19785); experiment: Antiestrogenic activity in uterotrophic test in mice at 3.3 ug; assay type: functional
How it was run: (§1)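 Immature female NMRI mice, 20 days old (14.5 ± 1.2 g), randomly grouped 10 per group. Each received a daily sc injection for 3 days of 0.1 mL olive oil solution containing test compound, together with estrone to stimulate uterine growth. Uteri were removed 24 h after the last injection and weighed. Results are reported as % inhibition of the estrone-stimulated uterine weight gain, mean ± SD.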

[2] = species on record: Rattus norvegicus; experiment: Percent change in DMBA-induced hormone-dependent mammary carcinoma tumor area at 8.5 mg after 28 days; assay type: functional
How it was run: (§2)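 DMBA-induced, hormone-dependent mammary adenocarcinoma in SD rats. Rats bearing at least one tumor >140 mm² were placed in groups of ten. Compound was given sc as a single dose (mg/kg) daily Monday–Thursday and a double dose on Friday. Tumors were counted at the start and as new tumors; responses were scored as complete remission (not palpable), partial remission (≥50% reduction), no change or progression. Tumor area and body weight were recorded as % change.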

[3] = species on record: Rattus norvegicus; experiment: Complete remission of DMBA-induced hormone-dependent mammary carcinoma tumors in rats at 17 mg; assay type: functional
How it was run: (§3)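 Female SD rats bearing DMBA-induced, hormone-dependent mammary adenocarcinoma, with at least one tumor >140 mm², were grouped in tens. Dosing was sc per kg body weight: a single dose daily Monday–Thursday and a double dose Friday. Ovariectomy served as the comparison arm. Complete remission was defined as a tumor no longer palpable. Body weight and tumor area changes were also recorded.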

[4] = species on record: Rattus norvegicus; experiment: Percent change in DMBA-induced hormone-dependent mammary carcinoma tumor area at 34 mg after 28 days; assay type: functional; how it was run: as §2
[5] = species on record: Rattus norvegicus; experiment: Complete remission of DMBA-induced hormone-dependent mammary carcinoma tumors in rats at 34 mg; assay type: functional; how it was run: as §3
[6] = species on record: Rattus norvegicus; experiment: Percent change in DMBA-induced hormone-dependent mammary carcinoma tumor area in ovariectomised rats after 28 days; assay type: functional
How it was run: (§4)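 DMBA-induced, hormone-dependent mammary adenocarcinoma in SD rats, with ovariectomy as the treatment. Rats bearing at least one tumor >140 mm² were placed in groups of ten. Tumors were counted at the start and as new tumors. Responses were scored as complete remission, partial remission (≥50% size reduction), no change or progression, with % change in tumor area and body weight.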

[7] = species on record: Rattus norvegicus; experiment: Final number of DMBA-induced hormone-dependent mammary carcinoma tumors in rats at 17 mg; assay type: functional
How it was run: (§5)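 Sprague-Dawley rats carrying DMBA-induced, hormone-dependent mammary adenocarcinoma, at least one tumor >140 mm², were placed in groups of ten. Compounds were given sc, with doses in mg/kg: a single daily dose Monday to Thursday and a double dose on Friday. Ovariectomy served as a comparator group. New tumors arising during the test were counted.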

[8] = species on record: Rattus norvegicus; experiment: Partial remission of DMBA-induced hormone-dependent mammary carcinoma tumors in rats at 17 mg; assay type: functional; how it was run: as §2
[9] = species on record: Rattus norvegicus; experiment: Complete remission of DMBA-induced hormone-dependent mammary carcinoma tumors in rats at 8.5 mg; assay type: functional; how it was run: as §3
[10] = species on record: Rattus norvegicus; experiment: Partial remission of DMBA-induced hormone-dependent mammary carcinoma tumors in rats at 8.5 mg; assay type: functional; how it was run: as §2
[11] = species on record: Rattus norvegicus; experiment: Number of DMBA-induced hormone-dependent mammary carcinoma tumors in ovariectomised rats; assay type: functional; how it was run: as §4
[12] = species on record: Rattus norvegicus; experiment: Initial tumor number of DMBA-induced hormone-dependent mammary carcinoma in rats at 34 mg; assay type: functional; how it was run: as §2
[13] = target: T1, Estrogen receptor (Mus musculus); experiment: Estrogenic activity in uterotrophic test in mice at 30 ug; assay type: functional
How it was run: (§6)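 Uterine growth stimulation in immature female NMRI mice, 20 days old (14.5 ± 1.2 g), 10 per group. Test compound in 0.1 mL olive oil was given sc daily for 3 days. Uteri were excised 24 h after the final injection and weighed. Effect is reported as mean ± SD.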

[14] = target: T1, Estrogen receptor (Mus musculus); experiment: Estrogenic activity in uterotrophic test in mice at 100 ug; assay type: functional; how it was run: as §6
[15] = species on record: Rattus norvegicus; experiment: Progression of DMBA-induced hormone-dependent mammary carcinoma tumors in rats at 17 mg; assay type: functional
[16] = species on record: Rattus norvegicus; experiment: Progression of DMBA-induced hormone-dependent mammary carcinoma tumors in rats at 8.5 mg; assay type: functional
[17] = species on record: Rattus norvegicus; experiment: Progression of DMBA-induced hormone-dependent mammary carcinoma tumors in ovariectomised rats; assay type: functional; how it was run: as §4
[18] = species on record: Rattus norvegicus; experiment: Percent unchanged tumor size of DMBA-induced hormone-dependent mammary carcinoma tumors in rats at 8.5 mg; assay type: functional
[19] = species on record: Rattus norvegicus; experiment: Percent unchanged tumor size of DMBA-induced hormone-dependent mammary carcinoma tumors in rats at 17 mg; assay type: functional
[20] = target: T1, Estrogen receptor (Mus musculus); experiment: Antiestrogenic activity in uterotrophic test in mice at 0 ug; assay type: functional; how it was run: as §1
[21] = target: T1, Estrogen receptor (Mus musculus); experiment: Estrogenic activity in uterotrophic test in mice at 300 ug; assay type: functional
How it was run: (§7)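 Immature (20-day-old) female NMRI mice, 14.5 ± 1.2 g, randomized into groups of 10. Given the test compound sc daily for 3 days in 0.1 mL olive oil. Uteri removed 24 h after the last injection; uterine weight taken as the read-out, means ± SD. Dose in μg.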

[22] = species on record: Rattus norvegicus; experiment: Progression of DMBA-induced hormone-dependent mammary carcinoma tumors in rats at 34 mg; assay type: functional
[23] = target: T1, Estrogen receptor (Mus musculus); experiment: Estrogenic activity in uterotrophic test in mice at 0 ug; assay type: functional; how it was run: as §6
[24] = species on record: Rattus norvegicus; experiment: Percent change in DMBA-induced hormone-dependent mammary carcinoma tumor area at 17 mg after 28 days; assay type: functional; how it was run: as §2
[25] = target: T1, Estrogen receptor (Mus musculus); experiment: Antiestrogenic activity in uterotrophic test in mice at 100 ug; assay type: functional; how it was run: as §1
[26] = species on record: Rattus norvegicus; experiment: Percent change in body weight DMBA-induced hormone-dependent mammary carcinoma tumors in rats at 8.5 mg for 7 days; assay type: functional
[27] = species on record: Rattus norvegicus; experiment: Final number of DMBA-induced hormone-dependent mammary carcinoma tumors in rats at 8.5 mg; assay type: functional; how it was run: as §5
[28] = species on record: Rattus norvegicus; experiment: Percent change in body weight DMBA-induced hormone-dependent mammary carcinoma tumors in ovariectomised rats after 7 days; assay type: functional; how it was run: as §4
[29] = species on record: Rattus norvegicus; experiment: Initial tumor number of DMBA-induced hormone-dependent mammary carcinoma in rats at 17 mg; assay type: functional; how it was run: as §2
[30] = species on record: Rattus norvegicus; experiment: Partial remission of DMBA-induced hormone-dependent mammary carcinoma tumors in rats at 34 mg; assay type: functional; how it was run: as §2
[31] = species on record: Rattus norvegicus; experiment: Percent change in body weight DMBA-induced hormone-dependent mammary carcinoma tumors in rats at 17 mg for 7 days; assay type: functional
How it was run: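 DMBA-induced, hormone-dependent mammary adenocarcinoma in SD rats; animals carrying at least one tumor over 140 mm² put in groups of ten. Compound given sc, dose per kg body weight per day: single dose Monday to Thursday, double dose Friday. Body weight read out as % change, alongside tumor counts, remission categories and % change in tumor area.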

[32] = target: T1, Estrogen receptor (Mus musculus); experiment: Inhibitory activity in mouse uterine weight test at 100 ug; assay type: functional
How it was run: (§8)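 Antiuterotrophic (Dorfman) assay in immature 20-day-old female NMRI mice, groups of 10. Uterine growth was stimulated with estrone (0.1 μg) and the test compound was given alongside it, sc daily for 3 days in 0.1 mL olive oil. Uteri were taken 24 h after the last dose. Uterine weight is reported as means ± SD and inhibition as % of the estrone-stimulated response.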

[33] = target: T1, Estrogen receptor (Mus musculus); experiment: Inhibitory activity in mouse uterine weight test at 3.3 ug; assay type: functional; how it was run: as §8
[34] = species on record: Rattus norvegicus; experiment: Complete remission of DMBA-induced hormone-dependent mammary carcinoma tumors in ovariectomised rats; assay type: functional; how it was run: as §3
[35] = target: T1, Estrogen receptor (Mus musculus); experiment: Estrogenic activity in uterotrophic test in mice at 2700 ug; assay type: functional; how it was run: as §6
[36] = species on record: Rattus norvegicus; experiment: Partial remission of DMBA-induced hormone-dependent mammary carcinoma tumors in ovariectomised rats; assay type: functional; how it was run: as §4
[37] = target: T1, Estrogen receptor (Mus musculus); experiment: Estrogenic activity in uterotrophic test in mice at 900 ug; assay type: functional; how it was run: as §7
[38] = species on record: Rattus norvegicus; experiment: Final number of DMBA-induced hormone-dependent mammary carcinoma tumors in rats at 34 mg; assay type: functional; how it was run: as §5
[39] = system: Estrogen receptor (Bos taurus); experiment: Displacement of [3H]estradiol from calf estrogen receptor
[40] = species on record: Rattus norvegicus; experiment: Percent unchanged tumor size of DMBA-induced hormone-dependent mammary carcinoma tumors in rats at 34 mg; assay type: functional
[41] = target: T1, Estrogen receptor (Mus musculus); experiment: Inhibitory activity in mouse uterine weight test at 0.1 ug; assay type: functional; how it was run: as §8
[42] = target: T1, Estrogen receptor (Mus musculus); experiment: Inhibitory activity in mouse uterine weight test at 1000 ug; assay type: functional; how it was run: as §8
[43] = species on record: Rattus norvegicus; experiment: Percent unchanged tumor size of DMBA-induced hormone-dependent mammary carcinoma tumors in ovarectiemised rats; assay type: functional; how it was run: as §4
[44] = species on record: Rattus norvegicus; experiment: Initial tumor number of DMBA-induced hormone-dependent mammary carcinoma in rats at 8.5 mg; assay type: functional; how it was run: as §2
[45] = species on record: Rattus norvegicus; experiment: Percent change in body weight DMBA-induced hormone-dependent mammary carcinoma tumors in rats at 34 mg for 7 days; assay type: functional
[46] = target: T1, Estrogen receptor (Mus musculus); experiment: Antiestrogenic activity in uterotrophic test in mice at 1000 ug; assay type: functional; how it was run: as §1

T1 sequence (O08537 whole entry, looked up): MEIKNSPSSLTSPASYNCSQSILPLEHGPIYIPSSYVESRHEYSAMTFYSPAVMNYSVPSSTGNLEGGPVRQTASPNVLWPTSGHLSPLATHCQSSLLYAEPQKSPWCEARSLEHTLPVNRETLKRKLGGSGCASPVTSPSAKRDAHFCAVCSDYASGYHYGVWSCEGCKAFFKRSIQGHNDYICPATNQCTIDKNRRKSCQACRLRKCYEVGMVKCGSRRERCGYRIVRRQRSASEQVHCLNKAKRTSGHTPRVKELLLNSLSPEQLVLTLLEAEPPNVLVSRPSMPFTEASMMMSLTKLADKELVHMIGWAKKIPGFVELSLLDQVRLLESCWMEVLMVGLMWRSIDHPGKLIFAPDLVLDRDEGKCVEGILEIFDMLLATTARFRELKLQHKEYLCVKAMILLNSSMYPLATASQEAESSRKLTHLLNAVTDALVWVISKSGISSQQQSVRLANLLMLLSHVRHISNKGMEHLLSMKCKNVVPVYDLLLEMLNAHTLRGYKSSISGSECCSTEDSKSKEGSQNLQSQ
T1 sequence (P19785 whole entry, looked up): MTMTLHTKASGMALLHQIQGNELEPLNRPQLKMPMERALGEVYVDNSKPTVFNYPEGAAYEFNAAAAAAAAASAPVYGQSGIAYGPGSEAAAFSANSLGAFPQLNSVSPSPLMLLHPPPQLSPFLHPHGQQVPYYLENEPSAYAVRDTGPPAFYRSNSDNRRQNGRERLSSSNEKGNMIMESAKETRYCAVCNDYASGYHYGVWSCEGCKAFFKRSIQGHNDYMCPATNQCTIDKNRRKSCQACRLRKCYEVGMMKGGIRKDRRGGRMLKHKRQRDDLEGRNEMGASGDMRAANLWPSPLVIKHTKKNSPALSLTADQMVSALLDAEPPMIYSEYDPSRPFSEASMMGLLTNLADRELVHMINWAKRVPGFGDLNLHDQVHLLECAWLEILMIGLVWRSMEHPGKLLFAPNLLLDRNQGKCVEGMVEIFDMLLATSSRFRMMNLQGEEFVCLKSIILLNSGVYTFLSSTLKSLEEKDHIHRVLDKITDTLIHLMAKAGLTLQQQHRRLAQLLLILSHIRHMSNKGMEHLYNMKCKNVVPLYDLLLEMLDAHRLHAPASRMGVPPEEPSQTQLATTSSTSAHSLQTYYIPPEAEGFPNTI

Compound: CCCCC(c1cccc(O)c1)C(CCCC)c1cccc(O)c1 (stereo unspecified)
- Effect [1]: 33.9
- Change [2]: 534%
- Tumors [3]: 3%
- Change [4]: 260%
- Tumors [5]: 6%
- Change [6]: -96%
- No. of tumors [7]: 45
- Tumors [8]: 6%
- Tumors [9]: 2%
- Tumors [10]: 9%
- No. of tumors [11]: 8
- No. of tumors [12]: 22
- Effect [13]: 11.2
- Effect [14]: 12.6
- Tumors [15]: 55%
- Tumors [16]: 65%
- Tumors [17]: 0%
- Tumors [18]: 24%
- Tumors [19]: 36%
- Effect [20]: 10.5
- Effect [21]: 16.5
- Tumors [22]: 58%
- Effect [23]: 10.5
- Change [24]: 389%
- Effect [25]: 25.9
- Change [26]: 1.5%
- No. of tumors [27]: 37
- Change [28]: 3.6%
- No. of tumors [29]: 27
- Tumors [30]: 9%
- Change [31]: 1.7%
- inhibition [32]: 45%
- inhibition [33]: 16%
- Tumors [34]: 74%
- Effect [35]: 35.2
- Tumors [36]: 23%
- Effect [37]: 30.8
- No. of tumors [38]: 30
- Ka [39]: 2.3e+07 M⁻¹
- Tumors [40]: 27%
- inhibition [41]: 3%
- inhibition [42]: 1%
- Tumors [43]: 3%
- No. of tumors [44]: 21
- Change [45]: 0.3%
- Effect [46]: 38.1
